ChEMBL document CHEMBL4406834, “Phenylthiazoles with nitrogenous side chain: An approach to overcome molecular obesity” (Eur J Med Chem, 2019)

What was measured:
Assay type in all cases: functional
Staphylococcus aureus [1] = assay: Antibacterial activity against methicillin-resistant Staphylococcus aureus NRS384 USA300 after 18 to 20 hrs by broth microdilution assay
Summary of the method: (§1)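 Broth microdilution per CLSI. Strains grown aerobically overnight on tryptone soy agar at 37 °C, adjusted to 0.5 McFarland, then diluted in cation-adjusted Mueller-Hinton broth to about 5 × 10^5 CFU/mL. Compounds (10 mg/mL DMSO stocks) serially diluted. Incubated aerobically at 37 °C for 18-20 h. MIC is the lowest concentration with no visible growth.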

Streptococcus pneumoniae [2] = assay: Bactericidal activity against methicillin-resistant Streptococcus pneumoniae ATCC 700677 incubated for 18 to 20 hrs followed by replating on tryptic soy agar plate and further incubated for 18 to 24 hrs by CLSI-based broth microdilution assay
Summary of the method: (§2)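 MBC: after the broth microdilution MIC (CAMHB, ~5 × 10^5 CFU/mL, 37 °C, 18-20 h), 4 µL from wells without growth plated onto tryptic soy agar. Plates incubated 37 °C for 18-20 h. MBC is the lowest concentration giving 99.9% reduction in growth.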

Streptococcus pneumoniae [3] = assay: Bactericidal activity against cephalosporin-resistant Streptococcus pneumoniae ATCC 51916 incubated for 18 to 20 hrs followed by replating on tryptic soy agar plate and further incubated for 18 to 24 hrs by CLSI-based broth microdilution assay; summary of the method: as §2
Listeria monocytogenes [4] = assay: Bactericidal activity against Listeria monocytogenes ATCC 19111 incubated for 18 to 20 hrs followed by replating on tryptic soy agar plate and further incubated for 18 to 24 hrs by CLSI-based broth microdilution assay
Enterococcus faecium [5] = assay: Bactericidal activity against vancomycin-resistant Enterococcus faecium ATCC 700221 incubated for 18 to 20 hrs followed by replating on tryptic soy agar plate and further incubated for 18 to 24 hrs by CLSI-based broth microdilution assay; summary of the method: as §2
Enterococcus faecalis = assay: Bactericidal activity against vancomycin-resistant Enterococcus faecalis ATCC 51299 incubated for 18 to 20 hrs followed by replating on tryptic soy agar plate and further incubated for 18 to 24 hrs by CLSI-based broth microdilution assay; summary of the method: as §2
[6] = tested on: Staphylococcus epidermidis; assay: Bactericidal activity against methicillin-resistant Staphylococcus epidermidis NRS101 incubated for 18 to 20 hrs followed by replating on tryptic soy agar plate and further incubated for 18 to 24 hrs by CLSI-based broth microdilution assay
Listeria monocytogenes [7] = assay: Antibacterial activity against Listeria monocytogenes ATCC 19111 after 18 to 20 hrs by CLSI-based broth microdilution assay
Enterococcus faecium [8] = assay: Antibacterial activity against vancomycin-resistant Enterococcus faecium ATCC 700221 after 18 to 20 hrs by CLSI-based broth microdilution assay; summary of the method: as §1
[9] = tested on: Staphylococcus epidermidis; assay: Antibacterial activity against methicillin-resistant Staphylococcus epidermidis NRS101 after 18 to 20 hrs by CLSI-based broth microdilution assay; summary of the method: as §1
Staphylococcus aureus [10] = assay: Bactericidal activity against vancomycin-resistant Staphylococcus aureus 12 incubated for 18 to 20 hrs followed by replating on tryptic soy agar plate and further incubated for 18 to 24 hrs by CLSI-based broth microdilution assay; summary of the method: as §2
Staphylococcus aureus [11] = assay: Bactericidal activity against vancomycin-resistant Staphylococcus aureus 10 incubated for 18 to 20 hrs followed by replating on tryptic soy agar plate and further incubated for 18 to 24 hrs by CLSI-based broth microdilution assay; summary of the method: as §2
Staphylococcus aureus [12] = assay: Bactericidal activity against methicilline-resistant Staphylococcus aureus NRS386 USA700 incubated for 18 to 20 hrs followed by replating on tryptic soy agar plate and further incubated for 18 to 24 hrs by CLSI-based broth microdilution assay; summary of the method: as §2
Staphylococcus aureus [13] = assay: Bactericidal activity against methicilline-resistant Staphylococcus aureus NRS385 USA500 incubated for 18 to 20 hrs followed by replating on tryptic soy agar plate and further incubated for 18 to 24 hrs by CLSI-based broth microdilution assay; summary of the method: as §2
Staphylococcus aureus [14] = assay: Bactericidal activity against methicilline-resistant Staphylococcus aureus NRS384 USA300 incubated for 18 to 20 hrs followed by replating on tryptic soy agar plate and further incubated for 18 to 24 hrs by CLSI-based broth microdilution assay; summary of the method: as §2
Staphylococcus aureus [15] = assay: Bactericidal activity against methicilline-resistant Staphylococcus aureus NRS123 USA400 incubated for 18 to 20 hrs followed by replating on tryptic soy agar plate and further incubated for 18 to 24 hrs by CLSI-based broth microdilution assay; summary of the method: as §2
Staphylococcus aureus [16] = assay: Bactericidal activity against methicilline-resistant Staphylococcus aureus NRS-119 incubated for 18 to 20 hrs followed by replating on tryptic soy agar plate and further incubated for 18 to 24 hrs by CLSI-based broth microdilution assay; summary of the method: as §2
Staphylococcus aureus [17] = assay: Bactericidal activity against methicilline-sensitive Staphylococcus aureus NRS-107 incubated for 18 to 20 hrs followed by replating on tryptic soy agar plate and further incubated for 18 to 24 hrs by CLSI-based broth microdilution assay; summary of the method: as §2
Staphylococcus aureus [18] = assay: Bactericidal activity against methicilline-sensitive Staphylococcus aureus ATCC 6538 incubated for 18 to 20 hrs followed by replating on tryptic soy agar plate and further incubated for 18 to 24 hrs by CLSI-based broth microdilution assay; summary of the method: as §2
Staphylococcus aureus [19] = assay: Bactericidal activity against Staphylococcus aureus ATCC BAA42 incubated for 18 to 20 hrs followed by replating on tryptic soy agar plate and further incubated for 18 to 24 hrs by CLSI-based broth microdilution assay; summary of the method: as §2
Staphylococcus aureus [20] = assay: Antibacterial activity against vancomycin-resistant Staphylococcus aureus 12 after 18 to 20 hrs by CLSI-based broth microdilution assay; summary of the method: as §1
Staphylococcus aureus [21] = assay: Antibacterial activity against vancomycin-resistant Staphylococcus aureus 10 after 18 to 20 hrs by CLSI-based broth microdilution assay; summary of the method: as §1
Staphylococcus aureus [22] = assay: Antibacterial activity against methicilline-resistant Staphylococcus aureus NRS385 USA500 after 18 to 20 hrs by CLSI-based broth microdilution assay; summary of the method: as §1
Staphylococcus aureus [23] = assay: Antibacterial activity against methicilline-resistant Staphylococcus aureus NRS386 USA700 after 18 to 20 hrs by CLSI-based broth microdilution assay; summary of the method: as §1
Staphylococcus aureus [24] = assay: Antibacterial activity against methicilline-resistant Staphylococcus aureus NRS384 USA300 after 18 to 20 hrs by CLSI-based broth microdilution assay; summary of the method: as §1
Staphylococcus aureus [25] = assay: Antibacterial activity against methicilline-resistant Staphylococcus aureus NRS123 USA400 after 18 to 20 hrs by CLSI-based broth microdilution assay; summary of the method: as §1
Staphylococcus aureus [26] = assay: Antibacterial activity against methicilline-resistant Staphylococcus aureus NRS-119 after 18 to 20 hrs by CLSI-based broth microdilution assay; summary of the method: as §1
Staphylococcus aureus [27] = assay: Antibacterial activity against methicilline-sensitive Staphylococcus aureus ATCC 6538 after 18 to 20 hrs by CLSI-based broth microdilution assay; summary of the method: as §1
Staphylococcus aureus [28] = assay: Antibacterial activity against methicilline-sensitive Staphylococcus aureus NRS-107 after 18 to 20 hrs by CLSI-based broth microdilution assay; summary of the method: as §1
Staphylococcus aureus [29] = assay: Antibacterial activity against Staphylococcus aureus ATCC BAA42 after 18 to 20 hrs by CLSI-based broth microdilution assay; summary of the method: as §1

C/C(=N\NC(=N)N)c1sc(-c2ccc(N3CCSCC3)cc2)nc1C
32 µg/mL: MIC (Staphylococcus aureus [1])

CC(=O)NC[C@H]1CN(c2ccc(N3CCOCC3)c(F)c2)C(=O)O1 [LINEZOLID]
≤ 0.5 µg/mL: MIC (Listeria monocytogenes [7])
8 µg/mL: MBC [6]
1 µg/mL: MIC (Enterococcus faecium [8]) | MIC (Staphylococcus aureus [20]) | MIC (Staphylococcus aureus [21]) | MIC (Staphylococcus aureus [22]) | MIC (Staphylococcus aureus [23]) | MIC (Staphylococcus aureus [24]) | MIC (Staphylococcus aureus [25]) | MIC (Staphylococcus aureus [27]) | MIC (Staphylococcus aureus [28]) | MIC (Staphylococcus aureus [29]) | MIC (Staphylococcus aureus [1])
16 µg/mL: MBC (Streptococcus pneumoniae [2]) | MBC (Enterococcus faecium [5]) | MBC (Enterococcus faecalis) | MBC (Staphylococcus aureus [12]) | MBC (Staphylococcus aureus [18]) | MBC (Staphylococcus aureus [19])
> 64 µg/mL: MBC (Staphylococcus aureus [11]) | MBC (Staphylococcus aureus [16])
0.5 µg/mL: MIC [9]
64 µg/mL: MBC (Staphylococcus aureus [10]) | MBC (Staphylococcus aureus [15]) | MBC (Staphylococcus aureus [17]) | MIC (Staphylococcus aureus [26])
32 µg/mL: MBC (Streptococcus pneumoniae [3]) | MBC (Listeria monocytogenes [4]) | MBC (Staphylococcus aureus [13]) | MBC (Staphylococcus aureus [14])

C/C(=N\NC(=N)N)c1sc(-c2ccc(N3CCCCC3C)cc2)nc1C (stereo not drawn)
8 µg/mL: MIC (Staphylococcus aureus [1])

C/C(=N\NC(=N)N)c1sc(-c2ccc(N3CCSC3)cc2)nc1C
> 128 µg/mL: MIC (Staphylococcus aureus [1])
